Drawing on ChEMBL document CHEMBL3244123, “Isoquinolines. 5. Synthesis and antiarrhythmic activity of benzylisoquinoline derivatives” (J Med Chem, 1977), this text covers Activity and ED50 for 14 compounds.

Activity calls are given as the source filed them. The calls are words filed in the database; no cut-off is given here.

The subject of data set [1] is Mus musculus. Put plainly: Toxicity in Swiss albino mouse assessed as loss of righting reflex at 138 mg/kg, sc measured up to 20 mins. The format is organism-based. The arrangement: dose 138 mg/kg, route subcutaneous. The settings on record: in vivo. In outline:
(§1)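 Female Swiss albino mice, ten per dose, were given drug in 0.9% saline sc and watched for 20 min before chloroform challenge. Ataxia, convulsions, loss of righting reflex and death were each reported as number of animals affected of ten.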

Data set [2] concerns Mus musculus. Put plainly: Antiarrhythmic activity in sc dosed Swiss albino mouse assessed as protection against chloroform-induced ventricular fibrillation compound administered 20 mins prior to challenge. The class given is functional. As to conditions: Heart. In outline:
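Female Swiss albino mice, ten per dose, given drug sc in 0.9% saline; screen at 100 mg/kg (raised to 200 mg/kg if neither protection nor toxicity), observed 20 min for toxicity, then exposed to chloroform vapour; absence of ventricular fibrillation counted as protection. Full tests used three log-spaced doses; ED50 with 95% Fieller limits by Berkson minimum logit χ² analysis.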

Data set [3] has as its system Mus musculus. Description: Toxicity in Swiss albino mouse assessed as convulsions at 138 mg/kg, sc measured up to 20 mins. The arrangement: dose 138 mg/kg, route subcutaneous. The settings on record: in vivo. The class given is organism-based. In outline:
as §1

The test system of data set [4] is Mus musculus. Put plainly: Toxicity in Swiss albino mouse assessed as mortality at 138 mg/kg, sc measured up to 20 mins. The settings on record: in vivo. The class given is organism-based. The arrangement: dose 138 mg/kg, route subcutaneous. In outline: as §1
For data set [5], the system named is Mus musculus. Description: Toxicity in Swiss albino mouse assessed as ataxia at 138 mg/kg, sc measured up to 20 mins. The class given is organism-based. As to conditions: in vivo. The arrangement: dose 138 mg/kg, route subcutaneous. The procedure, abridged:
as §1

The test system of data set [6] is Mus musculus. Put plainly: Toxicity in Swiss albino mouse assessed as convulsions at 200 mg/kg, sc measured up to 20 mins. The format is organism-based. The arrangement: dose 200 mg/kg, route subcutaneous. The settings on record: in vivo. The procedure, abridged:
as §1

Data set [7] relates to Mus musculus. Description: Toxicity in Swiss albino mouse assessed as ataxia at 200 mg/kg, sc measured up to 20 mins. The class given is organism-based. The arrangement: dose 200 mg/kg, route subcutaneous. The settings on record: in vivo. In outline:
as §1

The subject of data set [8] is Mus musculus. Put plainly: Toxicity in Swiss albino mouse assessed as mortality at 200 mg/kg, sc measured up to 20 mins. The settings on record: in vivo. The arrangement: dose 200 mg/kg, route subcutaneous. The format is organism-based. In outline:
as §1

For data set [9], the system named is Mus musculus. Put plainly: Toxicity in Swiss albino mouse assessed as loss of righting reflex at 200 mg/kg, sc measured up to 20 mins. The arrangement: dose 200 mg/kg, route subcutaneous. The class given is organism-based. The settings on record: in vivo. The procedure, abridged: as §1
For data set [10], the system named is Mus musculus. Put plainly: Toxicity in Swiss albino mouse assessed as mortality at 100 mg/kg, sc measured up to 20 mins. The class given is organism-based. The arrangement: dose 100 mg/kg, route subcutaneous. The settings on record: in vivo. In outline:
as §1

In data set [11] the test system is Mus musculus. Put plainly: Toxicity in Swiss albino mouse assessed as loss of righting reflex at 100 mg/kg, sc measured up to 20 mins. The format is organism-based. The arrangement: dose 100 mg/kg, route subcutaneous. The settings on record: in vivo. In outline: as §1
The subject of data set [12] is Mus musculus. Put plainly: Toxicity in Swiss albino mouse assessed as convulsions at 100 mg/kg, sc measured up to 20 mins. The format is organism-based. The arrangement: dose 100 mg/kg, route subcutaneous. The settings on record: in vivo. The procedure, abridged: as §1
For data set [13], the system named is Mus musculus. Description: Toxicity in Swiss albino mouse assessed as ataxia at 100 mg/kg, sc measured up to 20 mins. The format is organism-based. The arrangement: dose 100 mg/kg, route subcutaneous. The settings on record: in vivo. In outline: as §1
The test system of data set [14] is Canis familiaris. Description: Antiarrhythmic activity in beagle dog myocardial infarction model assessed as ventricular ectopic beats at 0.5 mg/kg/min, iv administered as infusion (reference value: 84 to 98 %). The format is functional, Canis lupus familiaris, Heart. In outline:
(§2)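 Drug infused iv via a fore limb vein at 0.5 mg/kg/min (as base, in 0.9% saline, pH 6–7) until clearing (ventricular ectopic activity ≤5% for a consecutive 5 min); EKG and vital signs monitored during and after infusion.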

Data set [15] relates to Canis familiaris. Put plainly: Toxicity in beagle dog myocardial infarction model assessed as convulsions compound administered iv as infusion. The format is organism-based, Canis lupus familiaris. As to conditions: in vivo. In outline: as §2
Data set [16] deals with Canis familiaris. Description: Antiarrhythmic activity in beagle dog myocardial infarction model assessed as ventricular rate at 0.5 mg/kg/min, iv administered as infusion (reference value: 126 to 221 bpm). The class given is functional, Canis lupus familiaris, Heart. The procedure, abridged:
as §2

Data set [17] deals with Canis familiaris. Description: Toxicity in beagle dog myocardial infarction model assessed as head tremors compound administered iv as infusion. The format is organism-based, Canis lupus familiaris. The settings on record: in vivo. In outline:
as §2

For data set [18], the system named is Canis familiaris. Put plainly: Antiarrhythmic activity in beagle dog myocardial infarction model assessed as concentration required for reduction in ventricular ectopic activity to 5% or less for a consecutive 5 min compound administered iv as infusion. The class given is functional, Canis lupus familiaris, Heart. The procedure, abridged:
as §2

The subject of data set [19] is Canis familiaris. Put plainly: Antiarrhythmic activity in beagle dog myocardial infarction model assessed as mean arterial blood pressure at 0.5 mg/kg/min, iv administered as infusion (reference value: 80 to 115 mmHg).
Data set [20] has as its system Mus musculus. Put plainly: Antiarrhythmic activity in Swiss albino mouse assessed as protection against chloroform-induced ventricular fibrillation at 100 mg/kg, sc administered 20 mins prior to challenge. The format is functional, organism-based. The arrangement: dose 100 mg/kg. The settings on record: Heart. In outline:
(§3)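 Female Swiss albino mice, groups of ten, received drug in 0.9% saline sc at 100 mg/kg; dose raised to 200 mg/kg when neither protection nor toxicity appeared. After 20 min, mice were exposed to chloroform vapour. Absence of ventricular fibrillation counted as protection, reported as number protected of ten.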

The test system of data set [21] is Mus musculus. Put plainly: Antiarrhythmic activity in Swiss albino mouse assessed as protection against chloroform-induced ventricular fibrillation at 200 mg/kg, sc administered 20 mins prior to challenge. The format is functional, organism-based. The arrangement: dose 200 mg/kg. As to conditions: Heart. The procedure, abridged: as §3
Data set [22] concerns Mus musculus. Description: Toxicity in Swiss albino mouse assessed as ataxia at 47 mg/kg, sc measured up to 20 mins. The format is organism-based. The arrangement: dose 47 mg/kg, route subcutaneous. As to conditions: in vivo. The procedure, abridged:
as §1

The test system of data set [23] is Mus musculus. Put plainly: Antiarrhythmic activity in Swiss albino mouse assessed as protection against chloroform-induced ventricular fibrillation at 47 mg/kg, sc administered 20 mins prior to challenge. The class given is functional, organism-based. The arrangement: dose 47 mg/kg. The settings on record: Heart. The procedure, abridged:
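Female Swiss albino mice, ten per dose, received drug in 0.9% saline sc at one of three log-spaced doses. After 20 min, mice were exposed to chloroform vapour. Mice without ventricular fibrillation were scored protected, reported as number protected of ten.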

Data set [24] deals with Mus musculus. Description: Toxicity in Swiss albino mouse assessed as loss of righting reflex at 47 mg/kg, sc measured up to 20 mins. The class given is organism-based. The arrangement: dose 47 mg/kg, route subcutaneous. As to conditions: in vivo. In outline: as §1

A word on the ED50: it is the dose that gives a 50% effect, or the effect in half of the subjects.

`CCN(CC)CC(=O)Nc1c(CC2c3ccccc3CCN2C)ccc(OC)c1OC.Cl` (centres undefined): the Activity result in data set [1], in data set [3], in data set [4] and in data set [5] was “Non-toxic” in each case. Besides, in [2], the ED50 was 147 mg/kg.

In the case of `CCN(CC)CC(=O)Nc1cc(OC)ccc1C.Cl`, the Activity entry in [6], in data set [7], in data set [8] and in data set [9] was “Non-toxic” in each case.

Regarding `CCN(CC)CC(=O)Nc1cc(OC)c(OC)cc1Cc1nccc2ccccc12`, the Activity entry in data set [10], in data set [11] and in data set [12] was “Non-toxic” throughout.

As to `CCNCC(=O)Nc1cc(OC)c(OC)cc1Cc1nccc2cc(OC)c(OC)cc12`, the Activity entry in data set [10], in data set [11] and in data set [12] was “Non-toxic” in each case.

Regarding `COc1ccc(Cc2nccc3ccccc23)c(NC(=O)CN)c1OC`, the Activity result in data set [13], in data set [10], in data set [11] and in [12] was “Non-toxic” throughout.

`CCN(CC)CC(=O)Nc1c(Cc2nccc3ccccc23)ccc(OC)c1OC`: the Activity was 0% in data set [14]; 15.75 mg/kg in data set [15]; 135% in data set [16]; 6.25 mg/kg in data set [17]; “Non-toxic” in data set [13]; “Non-toxic” in data set [10]. For the same compound, the Activity result in [11] was “Non-toxic”; in [18] it was 46.5 mg/kg; in data set [19], 90%; in [12] it was “Non-toxic”.

As to `CCN(CC)CC(=O)Nc1cc(OC)ccc1Cc1nccc2ccccc12`, the Activity result in data set [6], in [7], in data set [8], in data set [13], in data set [10] and in data set [11] was “Non-toxic” throughout. Besides, the Activity result in data set [12] and in data set [9] was “Non-toxic” each time. Moreover, the outcome in data set [20] and in [21] was inactive.

For the compound `COc1ccc(CC2c3cc(OC)c(OC)cc3CCN2C)cc1OC` (racemic) [LAUDANOSINE], the Activity result is on record as “Non-toxic” in data set [22]; “Toxic” in [13]; “Non-toxic” in [24]; “Toxic” in [10]; “Non-toxic” in data set [11]; “Toxic” in data set [12]. The outcome in data set [23] and in [20] was inactive.

Take `COc1ccc(Cc2nccc3ccccc23)c(NC(=O)C(C)N)c1OC` (centres undefined): the Activity result in data set [13], in [10], in [11] and in [12] was “Non-toxic” throughout.

On to `CCN(CC)CC(=O)Nc1c(C)cccc1C` [LIDOCAINE], for which, in [20], the result was Active. For the same compound, the Activity entry in data set [13] is reported as “Toxic”; in data set [10] it was “Non-toxic”; in data set [11], “Toxic”; in data set [12], “Toxic”.

Regarding `CCNCC(=O)Nc1c(Cc2nccc3ccccc23)ccc(OC)c1OC`, the Activity in data set [14] is 0%; in data set [13] it was “Non-toxic”; in data set [10], “Non-toxic”; in [11], “Non-toxic”; in data set [18], 10 mg/kg; in data set [19], 85%. Besides, the Activity result in data set [12] was “Non-toxic”.

Turning to `COc1ccc(Cc2nccc3cc(OC)c(OC)cc23)cc1OC` [PAPAVERINE], the Activity result in data set [10], in data set [11] and in [12] was “Non-toxic” throughout.

Take `CCN(CC)CC(=O)Nc1cc(OC)c(OC)cc1C.Cl`: the Activity entry in [6], in data set [7], in data set [8], in [13], in data set [10] and in data set [11] was “Non-toxic” each time. Besides, the Activity result in data set [12] and in [9] was “Non-toxic” in each case. Further, the result in [20] was inactive.

In the case of `CCN(CC)CC(=O)Nc1cc(OC)c(OC)cc1Cc1nccc2cc(OC)c(OC)cc12`, the Activity result in data set [13], in data set [10], in data set [11] and in data set [12] was “Non-toxic” in each case.
